Results published in ChEMBL document CHEMBL1133661, “Synthesis and in vitro anti-mycobacterium activity of N-alkyl-1, 2-dihydro-2-thioxo-3-pyridinecarbothioamides. Preliminary toxicity and pharmacokinetic evaluation” (J Med Chem, 2000).
≈ marks a conversion by molar mass, not a printed value.

What was measured:
[1] = Clearance (CL) value in rats after intravenous administration.; format: ADME, organism-based; conditions: rat, in vivo, read-out: CI
Summary of the method: (§1)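 Male Wistar rats (250-300 g), single 20 mg/kg i.v. dose in poly(ethylene glycol) 400, given through a permanent jugular-vein cannula that also served for blood sampling. Plasma levels measured by GC-MS (electron impact 70 eV; ions 233, 181, 168, 137, 104 monitored). Parameters derived by noncompartmental analysis.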

[2] = test system: Mycobacterium avium; test: In Vitro antimicrobial activity against the Mycobacterium avium complex (MAC) Wild type strain AN1; format: functional
Summary of the method: (§2)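 MIC by radiometric broth dilution (BACTEC 460-TB) in 7H12 liquid medium containing 14C-palmitic acid. Growth read as 14CO2 release, recorded as growth index (0–999). Compounds stocked in DMSO; working solutions at 40-fold final concentration made in sterile distilled water. Ethambutol reference. MIC expressed in µg/mL.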

[3] = test system: Mycobacterium avium; test: In Vitro antimicrobial activity against the Mycobacterium avium complex (MAC) Wild type strain AN3; format: functional; summary of the method: as §2
[4] = Elimination half life value after intravenous administration in rats; format: ADME, organism-based; conditions: rat, in vivo; summary of the method: as §1
[5] = test system: Mycobacterium avium; test: In Vitro antimicrobial activity against the Mycobacterium avium complex (MAC) strain ATCC 15769; format: functional; summary of the method: as §2
[6] = test system: Mycobacterium avium; test: In Vitro antimicrobial activity against the Mycobacterium avium complex (MAC) Wild type strain AN2; format: functional; summary of the method: as §2
[7] = Area under curve (AUC) value of the compound; format: ADME; summary of the method: as §1
[8] = Mean residence time (MRT) in rats after intravenous administration.; format: ADME, organism-based; conditions: rat, in vivo; summary of the method: as §1
[9] = test system: Mycobacterium tuberculosis; test: In Vitro antimicrobial activity against the Mycobacterium tuberculosis (MT) strain H-37-Rv ATCC; format: functional; summary of the method: as §2
[10] = test system: Mycobacterium tuberculosis; test: In Vitro antimicrobial activity against the Mycobacterium tuberculosis (MT) Wild type strain MT-1; format: functional; summary of the method: as §2
[11] = Volume of distribution in rats after intravenous administration; format: ADME, organism-based; conditions: rat, in vivo, read-out: Vss; summary of the method: as §1
[12] = test system: Mycobacterium avium; test: In Vitro antimicrobial activity against the Mycobacterium avium complex (MAC) Wild type strain ISS 486; format: functional; summary of the method: as §2
[13] = test system: Mycobacterium tuberculosis; test: In Vitro antimicrobial activity against the Mycobacterium tuberculosis (MT) Wild type strain MT-2; format: functional; summary of the method: as §2
[14] = test system: Mycobacterium avium; test: In Vitro antimicrobial activity against Mycobacterium avium complex (MAC) strain ATCC 15769; format: functional; summary of the method: as §2

SMILES	clearance [1] [mL/min]	MIC [2] [µg/mL]	MIC [3] [µg/mL]	half-life [4] [min]	MIC [5] [µg/mL]	MIC [6] [µg/mL]	AUC [7] [ng·h/mL]	MRT [8] [min]	MIC [9] [µg/mL]	MIC [10] [µg/mL]	Vd [11] [L]	MIC [12] [µg/mL]	MIC [13] [µg/mL]	MIC [14] [µg/mL]
CC/N=C(\S)c1cccnc1S	20	4 (≈ 20.2 µM)	8 (≈ 40.3 µM)	37.2	4 (≈ 20.2 µM)	8 (≈ 40.3 µM)	18500	47.6	0.5 (≈ 2.52 µM)	1 (≈ 5.04 µM)	0.93	4 (≈ 20.2 µM)	1 (≈ 5.04 µM)	–
CCCCCCCCCC/N=C(\S)c1cccnc1S	–	32 (≈ 103 µM)	32 (≈ 103 µM)	–	16 (≈ 51.5 µM)	32 (≈ 103 µM)	–	–	16 (≈ 51.5 µM)	64 (≈ 206 µM)	–	32 (≈ 103 µM)	64 (≈ 206 µM)	–
CCCC/N=C(\S)c1cccnc1S	–	4 (≈ 17.7 µM)	4 (≈ 17.7 µM)	–	1 (≈ 4.42 µM)	4 (≈ 17.7 µM)	–	–	4 (≈ 17.7 µM)	4 (≈ 17.7 µM)	–	2 (≈ 8.84 µM)	4 (≈ 17.7 µM)	–
CCCCCCCCC/N=C(\S)c1cccnc1S	–	8 (≈ 27 µM)	8 (≈ 27 µM)	–	8 (≈ 27 µM)	8 (≈ 27 µM)	–	–	4 (≈ 13.5 µM)	16 (≈ 54 µM)	–	8 (≈ 27 µM)	16 (≈ 54 µM)	–
CCCCCC/N=c1\ssc2ncccc12.CCCCCCn1sc2ncccc2c1=S	–	–	–	–	8	–	–	–	4	8	–	–	8	–
CCCCCCCCCCCCCCCC/N=C(\S)c1cccnc1S	–	8 (≈ 20.3 µM)	8 (≈ 20.3 µM)	–	8 (≈ 20.3 µM)	8 (≈ 20.3 µM)	–	–	16 (≈ 40.5 µM)	16 (≈ 40.5 µM)	–	8 (≈ 20.3 µM)	32 (≈ 81.1 µM)	–
O=c1ssc2ncccc12	–	–	–	–	2 (≈ 11.8 µM)	–	–	–	4 (≈ 23.6 µM)	8 (≈ 47.3 µM)	–	–	8 (≈ 47.3 µM)	–
S=c1ssc2ncccc12	–	–	–	–	–	–	–	–	–	–	–	–	–	8 (≈ 43.2 µM)
CCCCC/N=C(\S)c1cccnc1S	–	1 (≈ 4.16 µM)	1 (≈ 4.16 µM)	–	1 (≈ 4.16 µM)	2 (≈ 8.32 µM)	–	–	2 (≈ 8.32 µM)	4 (≈ 16.6 µM)	–	1 (≈ 4.16 µM)	4 (≈ 16.6 µM)	–
CCCCCCn1sc2ncccc2c1=O	–	–	–	–	16 (≈ 67.7 µM)	–	–	–	16 (≈ 67.7 µM)	8 (≈ 33.8 µM)	–	–	8 (≈ 33.8 µM)	–
